Reference: ChEMBL document CHEMBL2375261, “Glycyrrhetinic acid and its analogs: a new class of antifilarial agents” (Bioorg Med Chem Lett, 2013)
Converted amounts (≈) assume the structure as drawn. The source made the active and inactive calls. No cut-off for these calls is given here.

Key:
Brugia malayi [1] = assay: Antifilarial activity against female adult Brugia malayi assessed as inhibition of motility after 24 hrs by microscopic analysis; assay type: functional, organism-based; conditions: for IC50: Brugia malayi, 24 h
Summary of the method: (§1)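 In vitro, female adult worms and microfilariae of Brugia malayi were scored for motility. LC100 is the concentration giving 100% motility inhibition, which is taken as parasite death. IC50 is the concentration giving 50% motility inhibition. Adult worms were also run in a parallel MTT reduction assay, reported as mean % inhibition.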

Brugia malayi [2] = assay: Antifilarial activity against female adult Brugia malayi assessed as inhibition of MTT reduction at LC100 concentration after 24 hrs; assay type: functional
Brugia malayi [3] = assay: Antifilarial activity against microfilariae Brugia malayi assessed as inhibition of motility after 24 hrs by microscopic analysis; assay type: functional, organism-based; conditions: for IC50: Brugia malayi, 24 h; summary of the method: as §1
[4] = Cytotoxicity against african green monkey Vero cells; assay type: cell-based; conditions: chlorocebus sabaeus
[5] = Selectivity index, ratio of CC50 for african green monkey Vero cells to IC50 for microfilariae Brugia malayi; assay type: functional
Summary of the method: (§2)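 Selectivity index was calculated as CC50 (concentration killing 50% of cells) divided by the motility IC50 (concentration giving 50% motility inhibition). This was done separately for female adult worms and for microfilariae of B. malayi.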

Brugia malayi [6] = assay: Ratio of diethylcarbamazine citrate LC100 to compound LC100 for female adult Brugia malayi; assay type: functional
Brugia malayi [7] = assay: Ratio of diethylcarbamazine citrate IC50 to compound IC50 for female adult Brugia malayi; assay type: functional
Brugia malayi [8] = assay: Antifilarial activity against adult Brugia malayi infected in jirds assessed as sterile female worms recovered from host at 100 mg/kg, sc qd for 5 days measured after 56 days relative to control; assay type: functional; conditions: route subcutaneous
Summary of the method: (§3)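 Jirds (Meriones unguiculatus) infected with B. malayi were dosed s.c. once daily for 5 days, at 100 mg/kg or, for the reference drug, 25 mg/kg; vehicle-treated animals served as controls (4–6 animals per group). Microfilariae in the peritoneal cavity were assessed on days 7/8 after treatment began. Recovered adult worms were counted as % inhibition over untreated control, with % sterile females scored. Data are mean ± SD, compared by Student's t test.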

[9] = Selectivity index, ratio of CC50 for african green monkey Vero cells to IC50 for female adult Brugia malayi; assay type: functional; summary of the method: as §2
Brugia malayi [10] = assay: Antifilarial activity against adult Brugia malayi infected in jirds assessed as reduction in worms recovered from host at 100 mg/kg, sc qd for 5 days measured after 56 days relative to control; assay type: functional; summary of the method: as §3
Brugia malayi [11] = assay: Antifilarial activity against adult Brugia malayi infected in jirds assessed as decrease in microfilarial activity isolated from host peritoneal cavity at 100 mg/kg, sc qd for 5 days measured after 7 to 8 days; assay type: functional, organism-based; parameters: dose 100 mg/kg; summary of the method: as §3
Brugia malayi [12] = assay: Antifilarial activity against adult Brugia malayi infected in jirds assessed as reduction in worms recovered from host at 25 mg/kg, sc qd for 5 days measured after 56 days relative to control; assay type: functional, organism-based; parameters: dose 25 mg/kg; summary of the method: as §3
Brugia malayi [13] = assay: Antifilarial activity against adult Brugia malayi infected in jirds assessed as decrease in microfilarial activity isolated from host peritoneal cavity at 25 mg/kg, sc qd for 5 days measured after 7 to 8 days; assay type: functional, organism-based; parameters: dose 25 mg/kg; summary of the method: as §3
Brugia malayi [14] = assay: Antifilarial activity adult against Brugia malayi infected in jirds assessed as sterile female worms recovered from host at 25 mg/kg, sc qd for 5 days measured after 56 days relative to control; assay type: functional; conditions: route subcutaneous; summary of the method: as §3
Brugia malayi [15] = assay: Ratio of diethylcarbamazine citrate IC50 to compound IC50 for microfilariae Brugia malayi; assay type: functional
Meriones unguiculatus = assay: Toxicity against jird infected with adult Brugia malayi assessed as behavioural change at 100 mg/kg, sc qd for 5 days measured up to 56 days; assay type: organism-based; parameters: dose 100 mg/kg, route subcutaneous; conditions: gerbil, in vivo

Row | SMILES | LC100 (Brugia malayi [1]) | inhibition (INH) (Brugia malayi [2]) | LC100 (Brugia malayi [3]) | CC50 [4] | Ratio CC50/IC50 [5] | IC50 (Brugia malayi [3]) | Ratio (Brugia malayi [6]) | Ratio IC50 (Brugia malayi [7]) | Activity (Brugia malayi [8]) | Ratio CC50/IC50 [9] | IC50 (Brugia malayi [1]) | Activity (Brugia malayi [10]) | Activity (Brugia malayi [11]) | Activity (Brugia malayi [12]) | Activity (Brugia malayi [13]) | Activity (Brugia malayi [14]) | Ratio IC50 (Brugia malayi [15]) | Activity (Meriones unguiculatus) | Activity (Brugia malayi [10]; route subcutaneous)
1 | CC(=O)O[C@H]1CC[C@]2(C)[C@H]3C(=O)C=C4[C@@H]5C[C@@](C)(C(=O)O)CC[C@]5(C)CC[C@@]4(C)[C@]3(C)CC[C@H]2C1(C)C [ACETOXOLONE] | >100 µM | 9.45% | >100 µM | – | – | – | – | – | – | – | – | – | – | – | – | – | – | – | –
2 | CCOC(=O)[C@@]1(C)CC[C@]2(C)CC[C@]3(C)C(=CC(=O)[C@@H]4[C@@]5(C)CC[C@H](OC(C)=O)C(C)(C)[C@@H]5CC[C@]43C)[C@@H]2C1 | >100 µM | 28.78% | 50 µM | 10.3 µg/mL (≈ 19 µM) | 1.16 | 8.84 µM | – | – | – | – | – | – | – | – | – | – | – | – | –
3 | COC(=O)[C@@]1(C)CC[C@]2(C)CC[C@]3(C)C(=CC(=O)[C@@H]4[C@@]5(C)CC[C@H](OC(C)=O)C(C)(C)[C@@H]5CC[C@]43C)[C@@H]2C1 | >100 µM | 7.47% | 25 µM | 7.92 µg/mL (≈ 15 µM) | 3.58 | 2.21 µM | – | – | – | – | – | – | – | – | – | – | – | – | –
4 | CCCCCCCCCCCC(=O)O[C@H]1CC[C@]2(C)[C@H]3C(=O)C=C4[C@@H]5C[C@@](C)(C(=O)O)CC[C@]5(C)CC[C@@]4(C)[C@]3(C)CC[C@H]2C1(C)C | >100 µM | 10.69% | >100 µM | – | – | – | – | – | – | – | – | – | – | – | – | – | – | – | –
5 | CCCCCCCCNC(=O)[C@@]1(C)CC[C@]2(C)CC[C@]3(C)C(=CC(=O)[C@@H]4[C@@]5(C)CC[C@H](OC(C)=O)C(C)(C)[C@@H]5CC[C@]43C)[C@@H]2C1 | 100 µM | 52.15% | 100 µM | 106 µg/mL (≈ 170 µM) | 2.53 | 42 µM | 8 | 16 | 5% | 6.01 | 17.7 µM | inactive | inactive | – | – | – | – | – | –
6 | CCN(CC)C(=O)N1CCN(C)CC1.O=C(O)CC(O)(CC(=O)O)C(=O)O [DIETHYLCARBAMAZINE CITRATE] | 800 µM | 64% | 500 µM | 9100 µg/mL | 25.7 | 354 µM | – | – | – | 31.5 | 289 µM | – | – | inactive | inactive | 11% | – | – | –
7 | CC1(C)[C@@H](O)CC[C@]2(C)[C@H]3C(=O)C=C4[C@@H]5C[C@@](C)(C(=O)O)CC[C@]5(C)CC[C@@]4(C)[C@]3(C)CC[C@@H]12 [ENOXOLONE] | >100 µM | 21.71% | 12.5 µM | – | – | 1.2 µM | – | – | – | – | – | – | – | – | – | – | – | – | –
8 | CC(=O)O[C@H]1CC[C@]2(C)[C@H]3C(=O)C=C4[C@@H]5C[C@@](C)(C(=O)NCc6ccccc6)CC[C@]5(C)CC[C@@]4(C)[C@]3(C)CC[C@H]2C1(C)C | 25 µM | 48.79% | 50 µM | 584 µg/mL (≈ 970 µM) | 264.06 | 2.21 µM | 32 | – | 11% | 66.02 | 8.84 µM | – | inactive | – | – | – | 160 | Non-toxic | 54.21%
